Data published in ChEMBL document CHEMBL1153950, “The synthesis and biological evaluation of some caffeic acid amide derivatives: E-2-cyano-(3-substituted phenyl)acrylamides” (Bioorg Med Chem Lett, 2009).
In brackets after ≈: the same amount, converted by molar mass.

How the values were obtained:
KB = assay: Antitumor activity against human KB cells by MTT assay; assay type: functional, cell-based
Procedure, shortened: (§1)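 Screened in vitro by MTT assay on human gastric carcinoma BGC-823, nasopharyngeal carcinoma KB and hepatoma BEL-7402 cell lines; cis-diamminedichloroplatinum (DDP) served as positive control.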

[1] = target: Acetylcholinesterase (Homo sapiens) (UniProt P22303); assay: Inhibition of acetylcholinesterase at 25 uM
BGC-823 = assay: Antitumor activity against human BGC823 cells by MTT assay; assay type: functional, cell-based; procedure, shortened: as §1
Bel-7402 = assay: Antitumor activity against human Bel7402 cells by MTT assay; assay type: functional, cell-based; procedure, shortened: as §1

Chain of Acetylcholinesterase (Homo sapiens) (P22303 whole entry): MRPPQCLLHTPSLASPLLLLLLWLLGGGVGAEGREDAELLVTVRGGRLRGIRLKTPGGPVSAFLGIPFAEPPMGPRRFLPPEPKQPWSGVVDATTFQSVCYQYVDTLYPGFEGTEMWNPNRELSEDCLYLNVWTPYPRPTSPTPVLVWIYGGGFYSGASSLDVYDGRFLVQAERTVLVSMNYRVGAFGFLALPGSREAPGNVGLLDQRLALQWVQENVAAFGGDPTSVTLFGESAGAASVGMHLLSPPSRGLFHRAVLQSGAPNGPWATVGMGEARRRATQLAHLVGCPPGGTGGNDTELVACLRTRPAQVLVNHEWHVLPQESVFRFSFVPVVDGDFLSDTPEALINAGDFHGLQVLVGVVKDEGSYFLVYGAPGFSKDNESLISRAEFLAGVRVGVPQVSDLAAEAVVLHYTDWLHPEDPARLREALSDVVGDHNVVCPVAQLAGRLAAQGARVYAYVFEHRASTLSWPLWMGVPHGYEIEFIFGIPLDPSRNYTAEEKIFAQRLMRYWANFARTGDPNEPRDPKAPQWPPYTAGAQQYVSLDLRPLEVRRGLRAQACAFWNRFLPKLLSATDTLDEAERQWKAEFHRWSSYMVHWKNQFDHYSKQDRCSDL

Compound	IC50 (KB) [µg/mL]	inhibition [1] [%]	IC50 (BGC-823) [µg/mL]	IC50 (Bel-7402) [µg/mL]
N#C/C(=C\c1cc(O)c(O)c([N+](=O)[O-])c1)C(N)=O	> 100	1.09	> 100	> 100
N#C/C(=C\c1cc(O)c(O)c([N+](=O)[O-])c1)C(=O)Nc1cccc(Cl)c1	72.7 (≈ 202 µM)	4.37	> 100	40.1 (≈ 111 µM)
Cc1cccc(NC(=O)/C(C#N)=C/c2cc(O)c(O)c([N+](=O)[O-])c2)c1		2.73	5.6 (≈ 16.5 µM)	
COc1cc(/C=C(\C#N)C(=O)Nc2cccc(Cl)c2)cc([N+](=O)[O-])c1O	56.6 (≈ 151 µM)	1.64	26.1 (≈ 69.8 µM)	21.1 (≈ 56.5 µM)
N#C/C(=C\c1cc(O)c(O)c([N+](=O)[O-])c1)C(=O)N(c1ccccc1)c1ccccc1	104 (≈ 259 µM)	7.38	> 100	56.2 (≈ 140 µM)
COc1ccc(NC(=O)/C(C#N)=C/c2cc(O)c(O)c([N+](=O)[O-])c2)cc1	29.2 (≈ 82.2 µM)	4.64	45.4 (≈ 128 µM)	> 100
N#C/C(=C\c1cc(O)c(O)c([N+](=O)[O-])c1)C(=O)Nc1ccccc1Cl	37.4 (≈ 104 µM)	0.95	10.5 (≈ 29.2 µM)	24 (≈ 66.7 µM)
N#C/C(=C\c1cc(O)c(O)c([N+](=O)[O-])c1)C(=O)N1CCCCC1	> 100	0.27	> 100	> 100
N#C/C(=C\c1cc(O)c(O)c([N+](=O)[O-])c1)C(=O)N1CCOCC1	> 100	3	> 100	> 100
COc1c(O)ccc(/C=C(\C#N)C(=O)Nc2cccc(Cl)c2)c1[N+](=O)[O-]	> 100	2.19	> 100	65.3 (≈ 175 µM)
